# Screening results as filed in PubChem.
# Only some compounds are listed: those with a hit (about 2.3% of all), similar ones and a draw of the others.
# DENV2 CPE = DENV2-induced cell death inhibition. DENV2-infected cells, cytopathic effect rescue, plate reader. CPE inhibition, % at 9.99 µM. 350,000 tested, 1.7% active; in the data active = CPE inhibition above about 20%, passing the limit was not always enough; tested in BHK-21 cells;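 note: 0% = median of neutral control wells and 100% = median of positive control wells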
# ERp5 block = inhibitors of human ERp5; inhibition, % at 9.99 µM; 350,000 tested, 0.05% active; ERp5 insulin aggregation, absorbance 650 nm, 90 min;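 active = mean replicate inhibition above about 25%, with every replicate also reaching it, limit read from the data, passing the limit was not always enough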
# F508del corr = correctors of CFTR F508del function in bronchial epithelial cells; CFBE cells, YFP halide quenching; stimulated with forskolin plus potentiator P3; % fluorescence drop versus neutral controls; activity (quench increase), % at 7.58 µM; 350,000 tested, 0.36% active; AID 720511;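 active = mean added fluorescence quench of at least 8% versus neutral control, with both replicates also reaching 8%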;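 note: cells transiently co-express mutant CFTR-F508del with the halide-sensitive YFP; corrector assay measuring rescue of mutant channel to the surface after 24 h compound exposure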
# Cneo AK release = causes C. neoformans cell lysis; adenylate kinase release luminescence, 4 h; normalised: neutral wells 0, clomiphene wells 100; lysis activity, % at 15 µM; 360,000 tested, 0.2% active;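 active = mean lysis activity across replicates of at least 80%, whatever share of replicates individually reach that level; inactive = mean lysis activity below 80%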
#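 Assay system: Cryptococcus neoformans yeast cells / Dosing: single-point compound dose / Timing: 4 h at 37 °C static, read 1 h later / Measured by: luminescence of released adenylate kinase using an AK detection reagent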
# PDI turbidity = inhibitors of human protein disulfide isomerase | PDI insulin aggregation turbidity, A650, 90 min | inhibition, % at 10 µM | 350,000 tested, 0.052% active | AID 588391;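 active = mean inhibition across replicates of 30% or more, whatever share of single replicates reach that level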
# Target sequence (P07237 whole entry, looked up): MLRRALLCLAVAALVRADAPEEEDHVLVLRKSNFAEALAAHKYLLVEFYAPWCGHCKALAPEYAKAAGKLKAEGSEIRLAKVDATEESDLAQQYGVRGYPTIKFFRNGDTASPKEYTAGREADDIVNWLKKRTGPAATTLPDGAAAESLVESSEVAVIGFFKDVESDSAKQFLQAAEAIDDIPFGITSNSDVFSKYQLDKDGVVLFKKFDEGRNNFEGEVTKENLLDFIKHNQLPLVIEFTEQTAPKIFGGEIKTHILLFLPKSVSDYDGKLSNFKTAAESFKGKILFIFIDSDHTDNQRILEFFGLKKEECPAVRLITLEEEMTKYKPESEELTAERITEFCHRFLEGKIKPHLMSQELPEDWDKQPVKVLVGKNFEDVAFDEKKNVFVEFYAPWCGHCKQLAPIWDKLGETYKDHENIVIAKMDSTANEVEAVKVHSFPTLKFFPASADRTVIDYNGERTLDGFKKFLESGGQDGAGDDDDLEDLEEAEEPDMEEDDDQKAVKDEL
# C2C12 statin = suppression of simvastatin myotoxicity | C2C12 myotubes + simvastatin, ATP luminescence, 48 h; scaled: DMSO 0, geranylgeraniol control 100 | rescue of ATP level, % at 7.49 µM | 330,000 tested, 0.78% active;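 active = mean ATP rescue above about 67%, or every replicate alone reaching that limit, limit read from the data, passing the limit was not always enough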;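 note: myotubes were challenged with 10 µM simvastatin during compound exposure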
# An asterisk follows results filed as active; ? = inconclusive; nt = no result shown; ! = not active in a repeat.
SMILES,DENV2 CPE,ERp5 block,F508del corr,Cneo AK release,PDI turbidity,C2C12 statin
CO[C@@H]1CN(C)C(=O)c2ccc(NC(=O)C3CCOCC3)cc2OC[C@H](C)N(CC2CC2)C[C@@H]1C,8.4,-5.0,2.1,-12.2,nt,9.4
COc1ccc2c3c(n(C)c2c1)[C@H](CO)N(S(C)(=O)=O)CC31CCN(C(=O)c2ccccn2)CC1,77.3*,nt,-3.0,nt,nt,nt
COCCCNc1c2c3c(cccc3[nH]c1=O)C(=O)c1ccccc1-2,-16.6,-1.3,46.0*,-2.4,6.4,-25.0
C[C@@H]1CN([C@H](C)CO)C(=O)c2cc(C3=CCCCC3)cnc2O[C@H]1CN(C)C(=O)Cc1cccnc1,-5.3,-8.5,-0.3,103.7*,nt,2.2
Cc1noc(C)c1NC(=O)Nc1ccc2c(c1)C(=O)N([C@H](C)CO)C[C@@H](C)[C@H](CN(C)C(=O)Nc1ccccc1)OCCCC[C@@H](C)O2,4.4,6.2,0.8,-3.7,nt,?
C[C@H](CO)N1C[C@H](C)[C@H](CN(C)Cc2cccnc2)Oc2cc(C#CC3CC3)ccc2S1(=O)=O,-6.3,3.6,1.7,-1.0,nt,6.5
O=S(=O)(c1ccccc1)N1[C@@H]2CNC[C@H]1C2c1ccc(-c2ccccc2)cc1 (stereo partly drawn),68.3*,4.3,0.1,nt,nt,nt
O=C1C(=Cc2ccccn2)CCc2ccccc21,38.1*,1.0,-0.7,-2.3,-2.6,5.5
O=C1C[C@@H]2c3c(cccc3CN1Cc1ccc(Br)cc1)C[C@@H](O)[C@H]2O,13.1,-5.0,-2.6,1.7,8.5,100.4*
C[C@H](CO)N1C[C@H](C)[C@H](CN(C)C(=O)Nc2ccc(C(F)(F)F)cc2)Oc2ccc(NC(=O)NC3CCCCC3)cc2C1=O,-4.2,-0.6,-3.6,-4.8,nt,-3.0
C[C@H](CO)N1C[C@H](C)[C@H](CN(C)C(=O)Nc2ccccc2)Oc2c(NC(=O)c3cnccn3)cccc2C1=O,-5.5,1.6,-1.9,-0.8,nt,37.4
COCCNC(=O)C1CCC(CNS(=O)(=O)c2ccc(F)cc2)CC1 (stereo not drawn),34.0*,-1.7,-0.6,1.0,4.9,8.7
CC1CCN(C(=O)CNC(=O)c2cccc(OC(F)F)c2)CC1,0.0,?,-3.1,-2.4,0.5,-14.7
CCCNC(=O)N1C[C@@H](O)COC[C@@H]2O[C@H](CC(=O)N3CCOCC3)CC[C@H]21,-9.7,2.2,-1.0,2.7,nt,-0.3
COc1ccccc1NC(=O)N1C[C@H]2[C@@H](c3ccccc31)[C@H](CO)N2C(C)=O,20.5*,-0.2,4.2,50.2,nt,10.6
C[C@H]1CN([C@@H](C)CO)C(=O)Cc2cc(NS(=O)(=O)c3ccccc3)ccc2O[C@@H]1CN(C)C(=O)Nc1ccc2c(c1)OCO2,nt,nt,-0.2,nt,nt,-19.4
COc1cccc(CNC(=O)[C@H]2[C@H](CO)[C@H]3Cn4c(ccc(-c5cccc(OC)c5)c4=O)[C@H]3N2C)c1,-5.5,1.3,1.8,-3.9,nt,40.2
CNC[C@H]1OCCCC[C@@H](C)Oc2ccc(NC(=O)NC(C)C)cc2C(=O)N([C@H](C)CO)C[C@@H]1C,-0.7,-1.8,0.9,-0.6,nt,nt
COc1ccccc1C(CNc1ncnc2sc(C)c(C)c12)N(C)C (stereo not drawn),46.3*,0.0,-1.1,2.8,4.8,-7.9
C[C@@H]1CN([C@H](C)CO)S(=O)(=O)c2ccc(C#CC(C)(C)O)cc2O[C@H]1CN(C)C(=O)C1CCCCC1,14.4,7.6,1.5,0.2,nt,-32.4
Cc1cc(C)nc(N/N=C/C2=C(O)CC(c3ccccc3)CC2=O)n1 (stereo not drawn),31.9*,4.7,2.4,nt,nt,nt
C[C@@H]1CN([C@H](C)CO)C(=O)c2cc(C3=CCCC3)cnc2O[C@@H]1CN(C)C(=O)NC1CCCC1,-6.9,7.7,0.0,0.4,nt,9.1
CC(C)(C)NC(=O)C(c1ccccc1)n1c(=O)c(-c2ccco2)nc2ccccc21 (stereo not drawn),?,-3.5,0.0,nt,nt,nt
CCOc1ccc(CCNC(=O)C2CC(=O)N(CCc3ccccc3)C2)cc1OCC (stereo not drawn),-1.2,-0.4,-0.1,-0.1,8.4,10.4
CC(C)Cc1nc2ccccc2[nH]1,4.2,1.0,0.1,1.9,8.3,0.0
SMILES,DENV2 CPE,ERp5 block,F508del corr,Cneo AK release,PDI turbidity,C2C12 statin
COc1ccccc1NC(=O)CNC(c1ccccc1)c1ccccc1,-2.2,1.0,-0.2,-0.6,0.7,8.8
COc1cccc(-c2cnc3c(c2)C(=O)N([C@@H](C)CO)C[C@H](C)[C@@H](CN(C)Cc2ccccc2)O3)c1,?,13.6,0.9,0.7,nt,37.6
C[C@@H]1CCCCO[C@H](CN(C)C(=O)CCCN(C)C)[C@@H](C)CN([C@H](C)CO)C(=O)c2cc(NC(=O)CCCN(C)C)ccc2O1,20.4*,1.7,2.5,nt,nt,nt
Cc1ccc(NC(=O)NCCN2CCCCC2)cc1,0.1,-2.5,2.1,-1.5,-4.9,-5.9
CO[C@H]1CN(C)C(=O)c2ccc(NC(=O)Nc3cc(F)ccc3F)cc2OC[C@@H](C)N(C(=O)c2ccccn2)C[C@H]1C,37.7*,-5.2,-2.3,-1.1,nt,8.4
O=C(c1cc(-c2cccs2)on1)N1CCCc2ccccc21,85.2*,1.4,-2.7,-2.0,-9.5,4.2
O=C(CNC(=O)c1ccccc1F)OCC(=O)N1CCCCC1,-3.8,-11.4,nt,nt,16.6,-3.5
O=C(c1ccc2c(c1)OCO2)N1CCCCN2[C@H](C1)[C@H](c1ccc(-c3ccccc3)cc1)[C@@H]2CO,-1.8,-3.7,-1.0,4.7,nt,nt
O=C1/C(=C/c2cccc([N+](=O)[O-])c2)CCc2ccccc21,nt,nt,nt,1.6,-4.1,-7.5
C[C@H](CO)N1C[C@H](C)[C@@H](CN(C)Cc2ccncc2)OCCCC[C@H](C)Oc2ccc(N(C)C)cc2C1=O,30.9*,6.9,0.0,-2.2,nt,-10.6
O=C(Nc1ccc(F)cc1)N1CCCCN2[C@H](CO)[C@H](c3ccc(-c4ccncc4)cc3)[C@H]2C1,-10.1,-4.5,2.1,0.6,nt,nt
COc1ccc(NC(=O)N(C)C[C@H]2Oc3c(NC(=O)c4nc5ccccc5s4)cccc3C(=O)N([C@@H](C)CO)C[C@H]2C)cc1,32.1*!,-3.4,1.9,-0.9,0.2,2.2
